# Compound activity as filed in PubChem BioAssay.
# RGS4 act = RGS4 potentiation or activation; HEK293 M3R/inducible RGS4, carbachol calcium flux Fluo4; active compounds read low; AID 463111; B-score at 10 µM; actives 0.92% (n = 310,000);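 active = B-score of the integrated calcium signal more than 4 SD below the library mean, with starting fluorescence not abnormally high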;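 also: negative B-score means reduced calcium response which marks RGS4 activation or potentiation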
#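 test system = M3R-expressing HEK293 line, RGS4 induced by doxycycline | probe or stimulus = carbachol at ECmax as muscarinic agonist stimulus | timing = dye loading 30 min 37 °C, buffer rest 30 min RT | signal = calcium dye Fluo4 fluorescence | evaluation = B score from integrated fluorescence ratio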
# MrgX1 antagonist = antagonists of human MrgX1 receptor | Q96LB2 | MRGX1-HEK293 calcium flux, Fluo-4, BAM8-22 antagonism; active compounds read low | B-score at 10 µM | actives 1.3% (n = 310,000);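 active = calcium-response B-score plate-corrected more than 3 library SD below zero, starting fluorescence within 5 deviations, no agonist response on first addition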;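 also: peak minus trough fluorescence over baseline after final BAM8-22 challenge near maximal dose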
# Target sequence (Q96LB2 whole entry, looked up): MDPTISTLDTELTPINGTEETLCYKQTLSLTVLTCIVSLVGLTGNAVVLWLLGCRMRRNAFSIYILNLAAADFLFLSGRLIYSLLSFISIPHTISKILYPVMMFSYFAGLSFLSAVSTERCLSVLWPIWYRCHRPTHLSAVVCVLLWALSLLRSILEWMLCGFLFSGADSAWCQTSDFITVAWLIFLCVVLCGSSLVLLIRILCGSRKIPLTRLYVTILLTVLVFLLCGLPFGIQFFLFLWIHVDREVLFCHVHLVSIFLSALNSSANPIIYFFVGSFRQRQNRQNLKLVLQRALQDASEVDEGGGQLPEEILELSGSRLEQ
# RGS4 block = human RGS4 inhibition; P49798; HEK293 M3R/RGS4 inducible, Fluo-4 calcium flux; active compounds read high; triggered by carbachol at its EC20; B-score at 10 µM; actives 0.45% (n = 310,000); AID 463165;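 active = B-score, a plate-corrected calcium signal, over three deviations above library mean, with baseline fluorescence within five deviations of library mean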;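 also: RGS4 expression induced by doxycycline in cells with stable M3 receptor; B-score is computed from the integrated fluorescence ratio over baseline after carbachol; higher B-score means a larger calcium signal and so more RGS4 inhibition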
# Target sequence (P49798 whole entry, looked up): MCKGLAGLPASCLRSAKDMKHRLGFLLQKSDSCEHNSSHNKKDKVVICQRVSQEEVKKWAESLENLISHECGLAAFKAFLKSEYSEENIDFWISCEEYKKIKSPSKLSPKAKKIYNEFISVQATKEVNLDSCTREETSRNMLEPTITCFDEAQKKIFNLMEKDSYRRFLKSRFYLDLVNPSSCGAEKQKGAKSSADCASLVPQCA
# MrgX1 agonist = human MrgX1 receptor agonism, primary screen; actives 0.44% (n = 310,000); B-score at 10 µM; AID 588627; MrgX1-HEK293 cells, Fluo-4 calcium fluorescence, agonist mode; active compounds read high;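 active = calcium response B-score plate-corrected fluorescence ratio at least 3 library SD, with starting fluorescence B-score inside 5 SD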
#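 System – MrgX1-expressing HEK293 cells · Incubation – cells plated overnight, dye loaded 0.5 h 37 °C, 0.5 h room temperature · Technique – kinetic Fluo-4 NW fluorescence of intracellular calcium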
# MrgX1 allo act = human MrgX1 positive allosteric modulation, primary screen. Q96LB2. MrgX1-HEK293, Fluo-4 calcium flux, FDSS; active compounds read high. B-score at 10 µM. actives 0.63% (n = 310,000);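 active = plate-corrected calcium response at least 3 library SD above typical, normal starting fluorescence, not activating the receptor alone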;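 also: compound read alongside a low EC10 to EC30 dose of BAM8-22 agonist; peak minus trough fluorescence over baseline measured at the second addition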
# * hit, by the source's call; i = inactive; . = no result shown. Rows were chosen to be rich in hits. Some 3.5% of all compounds tested hit in one or more screens of this group.
SMILES,RGS4 act,MrgX1 antagonist,RGS4 block,MrgX1 agonist,MrgX1 allo act
COc1ccccc1C(=O)COC(=O)c1ccccc1OCC(=O)Nc1ccc(SC(F)F)cc1,-7.8*,i,i,i,i
CC(C)(C)NC(=O)C(c1ccncc1)N(C(=O)Cn1nnc(-c2ccc(F)cc2)n1)c1ccc(F)cc1 (stereo not drawn),i,-5.6*,i,i,i
COc1ccc(Cl)cc1C(=O)NNC(=S)NC(=O)c1ccc(F)c(F)c1,i,-5.9*,i,i,i
CSc1ccc(/C=C2\CCn3c2nc2cc(C(=O)O)ccc2c3=O)cc1,i,i,i,i,i
Cc1ccc(C2Oc3ccccc3C3=C2C(c2cccs2)n2ncnc2N3)cc1 (stereo not drawn),-7.3*,i,i,i,i
Cc1noc(NS(=O)(=O)c2ccc(NC(=O)c3nn(-c4ccc(F)cc4)ccc3=O)cc2)c1C,i,i,i,i,i
COc1ccc(OC)c(S(=O)(=O)N2CCC3(CC2)OCCN3S(=O)(=O)c2cccs2)c1,-7.5*,i,i,i,i
CC1=C(C#N)c2nc(N)c(C#N)c(C)c2/C1=C\c1ccc(OCC(=O)O)c(Cl)c1,i,-5.4*,i,i,i
CCOC(=O)N1CCN(C(=O)CSCC(=O)Nc2nc(-c3ccc(-c4ccccc4)cc3)cs2)CC1,i,-6.4*,i,i,i
CCc1ccc2oc(=O)cc(CN3CCOCC3)c2c1,i,i,i,i,i
CCC1CCCCN1CCCNC(=O)c1cn(CC)c2ccc(S(=O)(=O)N3CCc4ccccc4C3)cc2c1=O (stereo not drawn),-9*,i,i,i,i
CCC[n+]1c2ccccc2cc2ccccc21,i,i,i,26*,i
O=[n+]1cc(-c2ccc(Br)cc2)n([O-])c2c1CCC2,i,-4.6*,i,i,i
Cc1nc(CNS(=O)(=O)c2cccs2)cs1,i,i,i,i,i
COc1ccc(C(=O)Cn2c(Cl)nc3c2c(=O)n(C)c(=O)n3C)cc1,i,i,i,i,i
COC(=O)CC1=C(C(=O)OC)C(c2ccncc2)C(C#N)=C(N)O1 (stereo not drawn),i,i,i,i,i
Cc1ccc(CN2CCNC(=O)C2CC(=O)NCc2cc(C)n(C)n2)cc1 (stereo not drawn),i,i,i,i,i
O=C(/C=C/c1ccco1)NC(=S)Nc1nc(-c2ccc(Cl)cc2)cs1,i,i,i,i,i
Cc1cc(C)n(CC(=O)N/N=C/c2cccs2)n1,i,-4.6*,i,i,i
CCn1nc(CC(=O)Nc2ccc(-n3cnnn3)c(OC)c2)c2ccccc2c1=O,i,-5.2*,i,i,i
CCN(Cc1ccccc1)c1ccc(/C=N/N=C(N)N)cc1,i,-5.5*,i,i,i
COc1cccc(C(C(=O)NCc2ccco2)N(Cc2ccco2)C(=O)Cn2nnc3ccccc32)c1 (stereo not drawn),-7.2*,i,i,i,i
CSCCC(=O)N1CCCC(N2CCN(c3cccc(C(F)(F)F)c3)CC2)C1 (stereo not drawn),i,i,i,i,i
CC(=O)Nc1ccc(/C=C2\Sc3ccccc3C2=O)cc1,i,i,i,i,i
C/C(=N\NC(=O)c1ccc(Cn2cc([N+](=O)[O-])cn2)o1)c1cccc(NC(=O)C(C)C)c1,i,-5.6*,i,i,i
SMILES,RGS4 act,MrgX1 antagonist,RGS4 block,MrgX1 agonist,MrgX1 allo act
Cc1cc(CNC(=O)Cn2nc(C)c([N+](=O)[O-])c2C)c2ccccc2n1,i,i,i,i,9.4*
COC(=O)c1[nH]c2ccccc2c1NC(=O)CNC1CCCCC1,-7*,i,i,i,i
O=C(CSc1nnc(COc2ccc(Cl)cc2Cl)o1)Nc1ccccn1,i,i,i,i,i
O=C(O)c1ccc(N/N=C/C2=C(N3CCOCC3)C(=C\c3ccccc3)/CC2)cc1,i,i,i,34*,i
O=C(COC(=O)c1c2ccccc2cc2ccccc12)Nc1ncc(C(F)(F)F)cc1Cl,-7*,i,i,i,i
Cc1ccc(C(=O)NC2CCN(CC(=O)NC3CCC(C)CC3)CC2)cc1 (stereo not drawn),i,i,i,i,i
COc1ccccc1C1C=C(c2ccc(C)cc2)Nc2nnnn21 (stereo not drawn),i,i,i,i,i
COc1ccc(C2=CC(=O)CC(c3ccc(F)cc3)C2)cn1 (stereo not drawn),i,i,i,i,10*
COc1ccc(CNc2ncnc3c2[nH]c2ccccc23)cc1,i,i,i,i,i
CCCCCc1ccc(OCCC[n+]2ccccc2)c(CCCCC)c1,i,i,i,i,i
CNc1c(NS(=O)(=O)c2ccc(Cl)s2)c(=O)oc2ccccc12,i,i,i,i,i
Cc1ccc(-c2cc(C(=O)Nc3ccccn3)c3ccccc3n2)o1,i,-5.1*,i,i,i
Cc1nn(-c2ccccc2)c(Cl)c1/C=N/NC(=O)OC(C)(C)C,-8*,i,i,i,i
CCOC(=O)N1CCN(S(=O)(=O)c2cc(Br)cnc2N)CC1,-7.4*,i,i,i,i
O=[N+]([O-])c1ccc(N2CCN(S(=O)(=O)c3ccc(Cl)c(Cl)c3)CC2)cc1NCCN1CCOCC1,i,i,i,i,i
CC(C)C[C@H](NC(=O)c1nc[nH]c1C(=O)NCCCCCNC(=O)OC(C)(C)C)C(=O)OCc1ccccc1,i,i,i,i,i
COc1c2c(cc3oc(=O)c4c5ccc(O)cc5oc4c13)OC(C)(C)CC2,i,i,i,i,i
C#CCOCCOCCOCCNc1nc(N2CCN(C(=O)CCCCCCCCCCNC(=O)Cn3cc(CCCCCN)nn3)CC2)nc(N2CCN(C(=O)CCCCCCCCCCNC(=O)Cn3cc(C[C@@H](C)O)nn3)CC2)n1,.,-8.3*,.,i,i
C#CCOCCOCCOCCNc1nc(N2CCN(C(=O)CCCCCCCCCCNC(=O)[C@@H](CCSC)n3cc(CCO)nn3)CC2)nc(N2CCN(C(=O)CCCCCCCCCCNC(=O)[C@H]([C@@H](C)CC)n3cc(CCCCCN)nn3)CC2)n1,.,i,.,i,15*
CCOC(=O)COc1nc(-c2ccc(C)cc2)cc(-c2ccco2)c1C#N,i,i,i,i,i
CCCOc1ccc(C(=O)NNC(=S)NC(=O)c2cc(-c3ccc(Cl)cc3)nc3ccccc23)cc1,-9*,i,i,i,i
O=c1c2c3c(sc2ncn1/N=C/c1ccc([N+](=O)[O-])o1)CCCC3,i,i,5.2*,i,i
Cc1ccc(/C=N\NC(=O)C2CC(=O)N(c3ccccc3)C2)o1 (stereo not drawn),i,i,i,i,i
CC(=O)CSc1ccc(-c2nc3cc(C)c(C)cc3[nH]2)cn1,i,i,i,i,i
